Measurements from ChEMBL document CHEMBL1955790, “One pot synthesis and anticancer activity of dimeric phloroglucinols” (Bioorg Med Chem Lett, 2012).

What was measured:
[1] = tested on: HCT-116; test: Growth inhibition of human HCT116 cells at 10 uM after 48 hrs by WST-8 assay; format: functional; conditions: HCT-116, 48 h, read-out: GI
How it was run: (§1)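 ATCC cells kept in DMEM with 10% FBS and antibiotics at 37 °C, 5% CO2. Seeded 5×10^3/well, incubated overnight, then treated with compound for 48 h against a DMSO vehicle control (≤0.1%). CCK-8 (WST-8) reduction by live-cell dehydrogenases read at 450 nm (corrected 650 nm) after 4 h at 37 °C. Viable cells expressed as % of the DMSO control.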

[2] = tested on: HCT-116; test: Cytotoxicity against human HCT116 cells after 48 hrs by WST-8 assay; format: functional, cell-based; conditions: HCT-116, 48 h
How it was run: (§2)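 ATCC cells kept in DMEM with 10% FBS, penicillin/streptomycin at 37 °C, 5% CO2. Seeded 5×10^3/well and left overnight, then exposed to a range of concentrations with DMSO vehicle (≤0.1%) as control. After 48 h, CCK-8 (WST-8) was added for 4 h at 37 °C and A450 read, corrected to 650 nm. Viability is % of DMSO control. IC50 was taken from log cytotoxicity curves.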

[3] = tested on: ACHN; test: Growth inhibition of human ACHN cells at 10 uM after 48 hrs by WST-8 assay; format: functional; conditions: read-out: GI; how it was run: as §1
[4] = tested on: NCI-H460; test: Cytotoxicity against human NCI-H460 cells after 48 hrs by WST-8 assay; format: functional, cell-based; conditions: NCI-H460, 48 h; how it was run: as §2
[5] = tested on: PANC-1; test: Growth inhibition of human PANC1 cells at 10 uM after 48 hrs by WST-8 assay; format: functional; conditions: PANC-1, 48 h, read-out: GI; how it was run: as §1
[6] = tested on: ACHN; test: Cytotoxicity against human ACHN cells after 48 hrs by WST-8 assay; format: functional, cell-based; how it was run: as §2
[7] = tested on: Calu-1; test: Cytotoxicity against human Calu1 cells after 48 hrs by WST-8 assay; format: functional, cell-based; conditions: Calu-1, 48 h; how it was run: as §2
[8] = tested on: NCI-H460; test: Growth inhibition of human NCI-H460 cells at 10 uM after 48 hrs by WST-8 assay; format: functional; conditions: NCI-H460, 48 h, read-out: GI; how it was run: as §1
[9] = tested on: Calu-1; test: Growth inhibition of human Calu1 cells at 10 uM after 48 hrs by WST-8 assay; format: functional; conditions: Calu-1, 48 h, read-out: GI; how it was run: as §1
[10] = tested on: PANC-1; test: Cytotoxicity against human PANC1 cells after 48 hrs by WST-8 assay; format: functional, cell-based; conditions: PANC-1, 48 h; how it was run: as §2
[11] = tested on: MCF-10A; test: Cytotoxicity against human MCF10A cells after 48 hrs by WST-8 assay; format: cell-based; how it was run: as §2
[12] = tested on: NCI-H460; test: Growth inhibition of human NCI-H460 cells at 500 nM after 48 hrs by WST-8 assay; format: functional; conditions: NCI-H460, 48 h, read-out: GI; how it was run: as §1
[13] = tested on: Calu-1; test: Growth inhibition of human Calu1 cells at 500 nM after 48 hrs by WST-8 assay; format: functional; conditions: Calu-1, 48 h, read-out: GI; how it was run: as §1
[14] = tested on: PANC-1; test: Growth inhibition of human PANC1 cells at 500 nM after 48 hrs by WST-8 assay; format: functional; conditions: PANC-1, 48 h, read-out: GI; how it was run: as §1
[15] = tested on: HCT-116; test: Growth inhibition of human HCT116 cells at 500 nM after 48 hrs by WST-8 assay; format: functional; conditions: HCT-116, 48 h, read-out: GI; how it was run: as §1
[16] = tested on: ACHN; test: Growth inhibition of human ACHN cells at 500 nM after 48 hrs by WST-8 assay; format: functional; conditions: read-out: GI; how it was run: as §1

| Compound | inhibition of growth at 10 µM [1] [%] | IC50 [2] [µM] | inhibition of growth at 10 µM [3] [%] | IC50 [4] [µM] | inhibition of growth at 10 µM [5] [%] | IC50 [6] [µM] | IC50 [7] [µM] | inhibition of growth at 10 µM [8] [%] | inhibition of growth at 10 µM [9] [%] | IC50 [10] [µM] | IC50 [11] [µM] | inhibition of growth at 0.5 µM [12] [%] | inhibition of growth at 0.5 µM [13] [%] | inhibition of growth at 0.5 µM [14] [%] | inhibition of growth at 0.5 µM [15] [%] | inhibition of growth at 0.5 µM [16] [%] |
| --- | --- | --- | --- | --- | --- | --- | --- | --- | --- | --- | --- | --- | --- | --- | --- | --- |
| CC(C)CC(=O)c1c(O)c(C(=O)CC(C)C)c(O)c(C(c2ccc(-c3ccccc3)cc2)c2c(O)c(C(=O)CC(C)C)c(O)c(C(=O)CC(C)C)c2O)c1O | 55 | 8.6 | 59 | 8.3 | 54 | 8.9 | 7.9 | 54 | 52 | 9.1 | > 26.3 |  |  |  |  |  |
| Nc1ccn([C@@H]2O[C@H](CO)[C@@H](O)C2(F)F)c(=O)n1 [GEMCITABINE] |  | 0.32 |  | 0.23 |  | 0.48 | 0.52 |  |  | 0.11 | > 10 | 81 | 74 | 83 | 86 | 77 |
| CC(C)CC(=O)c1c(O)c(C=O)c(O)c(C(c2ccc3c(c2)OCO3)c2c(O)c(C=O)c(O)c(C(=O)CC(C)C)c2O)c1O | 50 | 9.5 | 53 | 8.6 | 55 | 8.9 | 9.2 | 51 | 54 | 8.8 | 25.9 |  |  |  |  |  |
| CC(C)CC(=O)c1c(O)c(C=O)c(O)c(C(c2cccnc2)c2c(O)c(C=O)c(O)c(C(=O)CC(C)C)c2O)c1O | 69 | 5.5 | 71 | 5.8 | 67 | 5.7 | 6.3 | 68 | 66 | 6.1 | > 30 |  |  |  |  |  |
| CC(C)CC(=O)c1c(O)cc(O)c(C=O)c1O | 57 | 9.7 | 52 | 9.4 | 50 | 8.9 | 9.1 | 58 | 59 | 8.5 | > 27.3 |  |  |  |  |  |
| CC(C)CC(=O)c1c(O)c(C(=O)CC(C)C)c(O)c(C(c2ccc3c(c2)OCO3)c2c(O)c(C(=O)CC(C)C)c(O)c(C(=O)CC(C)C)c2O)c1O | 60 | 7.1 | 67 | 6.6 | 69 | 6.7 | 6.5 | 63 | 62 | 7.2 | > 30 |  |  |  |  |  |
| CC(C)CC(=O)c1c(O)c(C=O)c(O)c(C(c2ccc3c(c2)Cc2ccccc2-3)c2c(O)c(C=O)c(O)c(C(=O)CC(C)C)c2O)c1O | 52 | 9.4 | 50 | 9.2 | 57 | 9.9 | 8.8 | 54 | 58 | 9.6 | 26.2 |  |  |  |  |  |
